Measurements published in paper PMC12529337 (RSC Medicinal Chemistry, 2025).
Where two headings read alike, the source gives them in different places. Each block holds one compound with its values, some of them ahead of it.

Legend:
MDA-MB-231 cells [1] = test: MTT assay, anticancer activity, MDA-MB-231; assay type: cell-based, human; details: for IC50: read-out: IC50 MDA-MB-231
MCF-7 cells = test: MTT assay, anticancer activity, MCF-7; assay type: cell-based, human; details: read-out: IC50 MCF-7
MCF-10A cells = test: MTT assay, normal counterpart MCF-10A; assay type: cell-based, human; details: read-out: IC50 MCF-10A, 72 h
[2] = tested on: ROS production in murine macrophages RAW 264.7; test: ROS production; assay type: cell-based; details: LPS; for ROS reduction: concentration not stated in text (5 or 10 μM); for antioxidant activity (ROS production): lower dosage (5 μM)
Method in brief: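 RAW 264.7 cells received the same treatment as in the Griess assay: LPS 1 μg mL−1 plus test compound at 5 or 10 μM, 24 h, 1% FBS. NAC (5 × 103, 10 × 103, 20 × 103 μM) was the positive control. After PBS washing, H2DCFDA 25 μM was added for 40 min at 37 °C. Fluorescence was read at λex 485/λem 535. Results are % ROS from mean fluorescence of co-treated vs LPS-alone wells, three experiments in triplicate.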

[3] = target: T1, human topoisomerase I (hTopoI) (Homo sapiens, UniProt P11387); test: Human topoisomerase I relaxation assay; assay type: biochemical; details: for inhibition of hTopoI relaxation of supercoiled DNA: pHOT1, 1 h 37 °C, gel
T1 sequence (P11387 1-765): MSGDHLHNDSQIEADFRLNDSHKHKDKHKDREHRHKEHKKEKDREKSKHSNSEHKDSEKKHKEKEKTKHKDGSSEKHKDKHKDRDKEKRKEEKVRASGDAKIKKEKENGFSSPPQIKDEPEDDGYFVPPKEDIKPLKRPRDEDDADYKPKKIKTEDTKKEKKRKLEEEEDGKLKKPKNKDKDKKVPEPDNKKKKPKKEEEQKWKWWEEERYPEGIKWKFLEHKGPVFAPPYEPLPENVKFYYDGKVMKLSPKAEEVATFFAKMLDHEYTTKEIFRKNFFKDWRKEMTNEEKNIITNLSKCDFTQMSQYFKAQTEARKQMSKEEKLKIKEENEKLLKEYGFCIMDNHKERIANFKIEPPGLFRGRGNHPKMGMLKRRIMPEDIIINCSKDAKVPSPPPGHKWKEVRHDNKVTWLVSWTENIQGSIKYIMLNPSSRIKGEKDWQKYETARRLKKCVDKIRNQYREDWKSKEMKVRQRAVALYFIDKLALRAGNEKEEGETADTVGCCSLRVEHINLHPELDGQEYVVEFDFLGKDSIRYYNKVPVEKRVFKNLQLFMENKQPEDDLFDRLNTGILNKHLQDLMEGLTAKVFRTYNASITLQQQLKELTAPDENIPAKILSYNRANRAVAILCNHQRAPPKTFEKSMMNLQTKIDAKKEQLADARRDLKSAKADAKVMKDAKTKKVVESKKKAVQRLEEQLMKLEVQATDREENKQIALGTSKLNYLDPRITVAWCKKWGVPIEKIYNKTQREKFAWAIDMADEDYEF
Method in brief: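 Recombinant human topoisomerase I (2 units) with 0.25 μg supercoiled pHOT1 plasmid as substrate. Test compound (in DMSO) at 0.001, 0.01, 0.1 and 1 μM; DMSO vehicle control. Incubated 1 h at 37 °C. Run on a 1% agarose gel in 1× TAE without ethidium bromide, then post-stained with EB ([…], 30 min), washed and viewed under UV.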

[4] = tested on: murine macrophages RAW 264.7; test: MTT test, cytotoxicity on RAW 264.7 macrophages; assay type: cell-based; details: for cytotoxicity toward RAW 264.7: 10 μM, 24 h
Method in brief: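 RAW 264.7 cells were kept in high-glucose DMEM with 10% FBS at 37 °C and 5% CO2. Cells were seeded in 48-well plates and exposed for 24 h to varying test compound concentrations (in DMSO). Viability was measured by MTT and expressed as % of control. Three independent experiments were run in triplicate.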

[5] = tested on: NO production in murine macrophages RAW 264.7; test: NO production; assay type: cell-based; details: 24 h, LPS 1 μg/mL
Method in brief: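 Plated RAW 264.7 cells were treated after 24 h with test compound (5 or 10 μM, in DMSO) plus LPS 1 μg mL−1 in 1% FBS medium for 24 h. Indomethacin (5, 10, 50 μM) was the positive control. Medium was mixed 1:1 with Griess reagent for 30 min at RT and A540 was read. Results are % NO vs LPS-only, three experiments in triplicate.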

[6] = tested on: iNOS expression in murine macrophages RAW 264.7; test: iNOS expression by immunofluorescence in RAW 264.7; assay type: cell-based; details: 5 μM, co-treated with LPS 1 μg/mL, 24 h
Method in brief: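 On coverslips, RAW 264.7 cells received LPS 1 μg mL−1 with test compound (5 μM) or indomethacin (50 μM) in 1% FBS medium for 24 h. Cells were methanol-fixed (−20 °C, 15 min) and incubated overnight at 4 °C with anti-iNOS (1:100, 2% BSA), then Alexa Fluor 568 goat anti-mouse (1:500). DAPI 0.2 μg mL−1 was applied. Images taken at 40× were used for semi-quantitative fluorescence measurement, two independent experiments.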

MDA-MB-231 cells [7] = test: TUNEL assay, nuclear DNA damage; assay type: cell-based, human; details: 1 μM, 24 h
Method in brief: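 MDA-MB-231 cells (DMEM/F12, 5% FBS) were grown on coverslips and treated for 24 h with 1 μM test compound in DMSO or with vehicle. Cells were PBS-washed, methanol-fixed (−20 °C, 15 min) and incubated with the one-step TUNEL (FITC) enzyme for 35 min at 37 °C in the dark. DAPI counterstain was 0.2 mg mL−1 for 10 min at RT. Imaging used fluorescence microscopy at 20× (490/515 nm; DAPI 350/460 nm), three independent experiments.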

[8] = MTT, mean ± SD, normal mammary epithelial cells

Compound: C[C@H](c1ccccc1)n1cc[n+](C)c1.[Ag][I] [(R)-AgL1, (R)-3-Methyl-1-(1-phenylethyl)-1H-imidazol-3-ium silver(I) iodide]
IC50 (MDA-MB-231 cells [1]; MTT, 72 h, mean ± SD): 20.6 ± 1.4 µM | IC50 (MCF-7 cells; MTT, 72 h, mean ± SD): 11.2 ± 0.6 µM | IC50 (MCF-10A cells; [8]): 72.8 ± 5.8 µM

Compound: C[C@H](c1ccccc1)n1cc[n+]([C@H](C)c2ccccc2)c1.[Cl][Ag] [(R)-AgL2, 1,3-Bis((R)-1′-phenylethyl)imidazolium silver(I) chloride]
IC50 (MDA-MB-231 cells [1]; MTT, 72 h, mean ± SD): 17.6 ± 1.7 µM | IC50 (MCF-7 cells; MTT, 72 h, mean ± SD): 9.7 ± 0.8 µM | IC50 (MCF-10A cells; [8]): 24.8 ± 1.7 µM | ROS reduction [2]: ~12%

Compound: C[C@H](c1ccccc1)n1cc[n+](C)c1.[Cl][Au] [(R)-AuL1, (R)-3-Methyl-1-(1-phenylethyl)-1H-imidazol-3-ium gold(I) chloride]
IC50 (MDA-MB-231 cells [1]; MTT, 72 h, mean ± SD): 5.8 ± 0.5 µM | IC50 (MCF-7 cells; MTT, 72 h, mean ± SD): 6.8 ± 0.4 µM | IC50 (MCF-10A cells; [8]): 2.1 ± 0.1 µM | inhibition of hTopoI relaxation of supercoiled DNA ([3]; 0.001 μM): partially | inhibition of hTopoI relaxation of supercoiled DNA ([3]; 0.01 μM): totally block | inhibition of hTopoI relaxation of supercoiled DNA ([3]; 0.1 μM): preserved | inhibition of hTopoI relaxation of supercoiled DNA ([3]; 1 μM): preserved | hTopoI inhibiting concentration, times lower than that of (S)-AuL1 ([3]; total inhibition 0.01 vs 1 μM): 100 times | cytotoxicity toward RAW 264.7 [4]: cytotoxic | reduction of NO production ([5]; 5 μM): about 18%

Compound: C[C@H](c1ccccc1)n1cc[n+]([C@H](C)c2ccccc2)c1.[Cl][Au] [(R)-AuL2, 1,3-Bis((R)-1′-phenylethyl)imidazolium gold(I) chloride]
IC50 (MDA-MB-231 cells [1]; MTT, 72 h, mean ± SD): 6.9 ± 0.3 µM | IC50 (MCF-7 cells; MTT, 72 h, mean ± SD): 7 ± 0.6 µM | IC50 (MCF-10A cells; [8]): 7.1 ± 0.5 µM | cytotoxicity toward RAW 264.7 [4]: cytotoxic | reduction of NO production ([5]; 5 μM): about 18% | antioxidant activity (ROS production) [2]: did not exert any antioxidant activity

Compound: N.N.[Cl][Pt][Cl] [Cisplatin, cisplatin, reference compound]
IC50 (MDA-MB-231 cells [1]; MTT, 72 h, mean ± SD): 29.5 ± 0.9 µM | IC50 (MCF-7 cells; MTT, 72 h, mean ± SD): 37.3 ± 1.2 µM | IC50 (MCF-10A cells; [8]): 79.4 ± 1.6 µM

Compound: COc1ccc2c(c1)c(CC(=O)O)c(C)n2C(=O)c1ccc(Cl)cc1 [Ind, indomethacin, reference compound]
reduction of NO production ([5]; 50 μM): about 26%

Compound: CC(=O)N[C@@H](CS)C(=O)O [NAC, N-acetyl-cysteine, reference compound]
residual viability vs LPS-treated cells ([4]; 5 × 10^3, 10 × 10^3 and 20 × 10^3 μM, data not shown): about 98.7% | reduction in ROS levels ([2]; 10 × 10^3 μM): about 25% | reduction in ROS levels ([2]; 20 × 10^3 μM): ~40%

The next lines start with results.

IC50 (MDA-MB-231 cells [1]; Homo sapiens, MDA-MB-231, 72 h): 71 ± 6.8 µM | IC50 (MCF-7 cells; Homo sapiens, MCF7, 72 h): 34 ± 2.4 µM
Compound: C[C@H](c1ccccc1)n1cc[n+](C)c1 [(R)-P1, (R)-3-Methyl-1-(1-phenylethyl)-1H-imidazol-3-ium iodide]
IC50 (MCF-10A cells; Homo sapiens, MCF-10A): 40.3 ± 3.6 µM

IC50 (MDA-MB-231 cells [1]; Homo sapiens, MDA-MB-231, 72 h): > 100 µM | IC50 (MCF-7 cells; Homo sapiens, MCF7, 72 h): 58 ± 4.3 µM
Compound: C[C@H](c1ccccc1)n1cc[n+]([C@H](C)c2ccccc2)c1 [(R)-P2, 1,3-Bis((R)-1′-phenylethyl)imidazolium chloride]
IC50 (MCF-10A cells; Homo sapiens, MCF-10A): 28.2 ± 1.9 µM

IC50 (MDA-MB-231 cells [1]; MTT, 72 h, mean ± SD): 14.3 ± 1.2 µM | IC50 (MCF-7 cells; MTT, 72 h, mean ± SD): 4.2 ± 0.3 µM
Compound: C[C@@H](c1ccccc1)n1cc[n+]([C@@H](C)c2ccccc2)c1.[Cl][Ag] [(S)-AgL2, 1,3-Bis((S)-1′-phenylethyl)imidazolium silver(I) chloride]
IC50 (MCF-10A cells; [8]): 24 ± 1.1 µM | ROS reduction [2]: about 15%

IC50 (MDA-MB-231 cells [1]; MTT, 72 h, mean ± SD): 2.3 ± 0.1 µM | IC50 (MCF-7 cells; MTT, 72 h, mean ± SD): 1.8 ± 0.1 µM
Compound: C[C@@H](c1ccccc1)n1cc[n+]([C@@H](C)c2ccccc2)c1.[Cl][Au] [(S)-AuL2, 1,3-Bis((S)-1′-phenylethyl)imidazolium gold(I) chloride]
IC50 (MCF-10A cells; [8]): 5.3 ± 0.2 µM | cytotoxicity toward RAW 264.7 [4]: cytotoxic | intracellular iNOS expression vs LPS-treated cells [6]: net diminution | antioxidant activity (ROS production) [2]: did not exert any antioxidant activity

IC50 (MDA-MB-231 cells [1]; Homo sapiens, MDA-MB-231, 72 h): 87 ± 7.6 µM | IC50 (MCF-7 cells; Homo sapiens, MCF7, 72 h): > 100 µM
Compound: C[C@@H](c1ccccc1)n1cc[n+](C)c1 [(S)-P1, (S)-3-Methyl-1-(1-phenylethyl)-1H-imidazol-3-ium iodide]
IC50 (MCF-10A cells; Homo sapiens, MCF-10A): > 100 µM

IC50 (MDA-MB-231 cells [1]; Homo sapiens, MDA-MB-231, 72 h): 10.8 ± 1.1 µM | IC50 (MCF-7 cells; Homo sapiens, MCF7, 72 h): 16.3 ± 1.3 µM
Compound: C[C@@H](c1ccccc1)n1cc[n+]([C@@H](C)c2ccccc2)c1 [(S)-P2, 1,3-Bis((S)-1′-phenylethyl)imidazolium chloride]
IC50 (MCF-10A cells; Homo sapiens, MCF-10A): 28.8 ± 1.9 µM

IC50 (MDA-MB-231 cells [1]; MTT, 72 h, mean ± SD): 0.5 ± 0.1 µM | IC50 (MCF-7 cells; MTT, 72 h, mean ± SD): 1.7 ± 0.1 µM | inhibition of hTopoI relaxation of supercoiled DNA ([3]; 0.001 μM): no inhibition | inhibition of hTopoI relaxation of supercoiled DNA ([3]; 0.01 μM): partially | inhibition of hTopoI relaxation of supercoiled DNA ([3]; 0.1 μM): partially | inhibition of hTopoI relaxation of supercoiled DNA ([3]; 1 μM): totally inhibited
Compound: (S)-3-Methyl-1-(1-phenylethyl)-1H-imidazol-3-ium gold(I) chloride [(S)-AuL1]
IC50 (MCF-10A cells; [8]): 11.5 ± 0.5 µM | nuclear DNA damage (TUNEL green fluorescence) (MDA-MB-231 cells [7]): marked genomic DNA damage | reduction of NO production ([5]; 5 μM): about 33% | reduction of NO production ([5]; 10 μM): ~57% | intracellular iNOS expression vs LPS-treated cells [6]: net diminution | reduction of ROS production ([2]; 10 μM): ~32%

IC50 MDA-MB-231 (MDA-MB-231 cells [1]; MTT, 72 h, mean ± SD): totally inactive | IC50 (MDA-MB-231 cells [1]; MTT, 72 h, mean ± SD): > 100 µM | IC50 (MCF-7 cells; MTT, 72 h, mean ± SD): 7.5 ± 0.8 µM
Compound: (S)-3-Methyl-1-(1-phenylethyl)-1H-imidazol-3-ium silver(I) iodide [(S)-AgL1]
IC50 (MCF-10A cells; [8]): 77.1 ± 6.8 µM
